Results gathered from unrelated publications.
Compare with care: the assays were run in different laboratories.

The half-life of `N#Cc1[nH]nnc1-c1csc(-c2ccc(Cl)cc2)n1` is reported as 2.9 h (male Sprague-Dawley rat, plasma; oral, 10 mg/kg).
With `CCc1cc(OC)c2nccc(N3CCc4c(cc(Cn5ccnc5)cc4-c4cn(C)nc4C(F)(F)F)C3=O)c2c1` the half-life was 1.3 h (male Sprague-Dawley rat, plasma; oral, 50 mg/kg).
With `CCOC(=O)[C@@]12C[C@@H]1[C@@H](n1ccc3c(NC)nc(C#Cc4ccc(Cl)s4)nc31)[C@H](O)[C@@H]2O` the half-life was 1.31 h (male Sprague-Dawley rat, plasma; intravenous, 0.5 mg/kg).
For `COc1cc2c3c(n(CCCN4CCOCC4)c(=O)c2cc1OC)-c1cc2c(cc1C3=O)OCO2`, the half-life was 4.6 h (female Fischer 344 rat, plasma; intravenous, 24 mg/m², single dose).
`CC[C@H](C)[C@H](NC(=O)[C@H](Cc1ccccc1)NC(=O)[C@H](CCC(=O)O)NC(=O)[C@H](CCCNC(=N)N)NC(=O)[C@H](C)NC(=O)[C@H](C)NC(=O)[C@H](CCC(N)=O)NC(=O)[C@H](CCC(=O)O)NC(=O)[C@H](CCC(=O)O)NC(=O)[C@H](CC(C)C)NC(=O)[C@H](Cc1ccc(O)cc1)NC(=O)[C@H](CO)NC(=O)[C@H](CO)NC(=O)[C@@H](NC(=O)[C@H](CC(=O)O)NC(=O)[C@H](CO)NC(=O)[C@@H](NC(=O)[C@H](Cc1ccccc1)NC(=O)[C@@H](NC(=O)CNC(=O)[C@H](CCC(=O)O)NC(=O)[C@H](C)NC(=O)CCc1c[nH]cn1)[C@@H](C)O)[C@@H](C)O)C(C)C)C(=O)N[C@@H](C)C(=O)N[C@@H](Cc1c[nH]c2ccccc12)C(=O)N[C@@H](CC(C)C)C(=O)N[C@H](C(=O)N[C@@H](CCCNC(=N)N)C(=O)NCC(=O)N[C@@H](CCCNC(=N)N)C(=O)N[C@@H](CCCCNC(=O)COCCOCCNC(=O)COCCOCCNC(=O)CC[C@H](NC(=O)CCCCCCCCCCCCCCCCC(=O)O)C(=O)O)C(=O)O)C(C)C` has a half-life of 13 h (rat, plasma; subcutaneous, 20 nmol/kg).
The half-life of `Cc1noc(-c2cc3cc(-c4nc(C(=O)NCc5ccncc5)[nH]c4C)ccc3[nH]2)n1` is reported as 1.8 h (Sprague-Dawley rat, plasma; intravenous, 1 mg/kg).
`Oc1c(Br)cc(Cl)c2cccnc12` has a half-life of 5.6 h (Sprague-Dawley rat, plasma; subcutaneous, 10 mg/kg).
`Oc1c(-n2ccnn2)cnn1-c1cc(N2CCOCC2)ncn1` gave a half-life of 3 h (male rat, plasma; oral, 5 mg/kg).
The half-life of `C[C@H](Nc1ncnc2[nH]cnc12)c1cc2cccc(Cl)c2c(=O)n1-c1ccccc1` is reported as 0.82 h (male Wistar rat, plasma; oral, 25 mg/kg, single dose).
For `Cc1c(-c2ccccc2)cccc1N1C(=O)c2cc(CN[C@H](C(=O)O)C(C)O)c(OCc3cccc(C#N)c3)cc2C1=O` (stereo partly shown), the half-life was 4.33 h (Sprague-Dawley rat, plasma; oral, 50 mg/kg).
`CNCc1cc(-c2ccccc2F)n(S(=O)(=O)c2cccnc2)c1` has a half-life of 1.29 h (Sprague-Dawley rat, plasma; oral, 10 mg/kg).
`Cc1cnc(N2CC3(CCOCC3)C2)c(C(=O)Nc2ccc(C(=O)N3CCc4cc(C(=O)Nc5c(C)cccc5F)sc4-c4ccccc43)cc2)c1` gave a half-life of about 2.3 h (rat, plasma; intravenous, 0.1 mg/kg, single dose).
`COc1ccc2c(Cc3ccccc3F)c3[n+](cc2c1OC)CCc1cc2c(cc1-3)OCO2.[Br-]` gave a half-life of 1.61 h (rat, plasma; intravenous, 5 mg/kg).
The half-life of `O=C(Nc1cc(F)c(F)c(F)c1)c1ccc(F)c(S(=O)(=O)NCc2cccc(B(O)O)c2)c1` is reported as 0.94 h (male Sprague-Dawley rat, plasma; intravenous, 2 mg/kg).
`CCc1cc(C(=O)NC)c2nccc(N3CCc4c(cc(Cn5ccnc5)cc4-c4cn(C)nc4C(F)(F)F)C3=O)c2c1` has a half-life of 3.8 h (male Sprague-Dawley rat, plasma; oral, 50 mg/kg, single dose).
`CC(C)(O)[C@H]1CC[C@H](Nc2ccc3ncc(-c4cccc(C(F)(F)F)c4)n3n2)CC1` gave a half-life of 4.1 h (female Sprague-Dawley rat, plasma; oral, 40 mg/kg).
`COc1ccc2c(=O)n(C)c(-c3ccccc3)nc2c1` gave a half-life of 0.83 h (male Sprague-Dawley rat, plasma; intravenous, 2 mg/kg).
`COCCOC(=O)C1=C(C)NC(C)=C(C(=O)OC(C)C)C1c1cccc([N+](=O)[O-])c1` (stereo not shown) has a half-life of 7.5 h (male Sprague-Dawley rat, plasma; oral, 12 mg/kg).
`C#Cc1cccc(Nc2ncnc3cc(OCCOC)c(OCCOC)cc23)c1` gave a half-life of 2.25 h (male Sprague-Dawley rat, plasma; oral, 12 mg/kg, single dose).
`N#Cc1[nH]nnc1-c1cccc(OCc2cc(C(F)(F)F)ccc2C(F)(F)F)c1` gave a half-life of 3.9 h (male Sprague-Dawley rat, plasma; oral, 10 mg/kg).
`COc1ccc2c(Cc3ccccc3F)c3n(c(=O)c2c1OC)CCc1cc2c(cc1-3)OCO2` gave a half-life of 3.07 h (rat, plasma; intravenous, 5 mg/kg).
With `CCc1nc(C(N)=O)c(Nc2ccc(N3CCC(N4CCN(C)CC4)CC3)c(OC)c2)nc1NC1CCOCC1` the half-life was 14.3 h (male Sprague-Dawley rat, plasma; oral, 10 mg/kg).
`COc1nc(-c2cc(C)c(N[C@@H](C)c3cc(F)cc(F)c3)nn2)ccc1-n1cnc(C)c1` gave a half-life of 2.2 h (male Sprague-Dawley rat, plasma; oral, 5 mg/kg, single dose).
For `O=C(Nc1ccc(C(F)(F)F)cc1)N1CCC(Cc2cccc(Oc3ccc(C(F)(F)F)cn3)c2)CC1`, the half-life was 7.2 h (male Sprague-Dawley rat, blood; oral, 1 mg/kg).
`N#Cc1ccc(Nc2nc(N)cc(Oc3c(F)cc(-c4ccc(C#N)cc4)cc3F)n2)cc1` gave a half-life of 3.31 h (Sprague-Dawley rat, plasma; oral, 5 mg/kg).
